Assay results taken from PubChem BioAssay AID489030 (Sanford-Burnham Center for Chemical Genomics, 2010).
Among all 330,000 compounds or so, about 2,400 (0.73%) were called active. How the source made its calls: active means inhibition of at least 40% at 20 µM; inactive means the rest. The full list was thinned out, with actives kept by preference.

Target: Apoptotic protease-activating factor 1 (Homo sapiens) (UniProt O14727)
Assay: blockers of Apaf-1-driven caspase-3 activation – biochemical, DEVD-Rh110 fluorescence, uHTS, primary screen (AID 489030);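 further: plate controls were DMSO wells for no effect and DEVD-CHO caspase inhibitor wells for full effect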
Details: reconstituted apoptosome caspase-3 activity, at 20 µM, active compounds read high
In short: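 System – cell-free apoptosome with Apaf-1, procaspase-3 and caspase-9 · Buffer or medium – pH 7.5 Hepes buffer with CHAPS, BSA, DTT · Also added – cytochrome c with DEVD-Rh110 · Times – 30 min compound preincubation, 50 min activation, room temperature · Technique – Rh110 fluorescence intensity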

Chain of Apoptotic protease-activating factor 1 (Homo sapiens) (O14727 whole entry, looked up): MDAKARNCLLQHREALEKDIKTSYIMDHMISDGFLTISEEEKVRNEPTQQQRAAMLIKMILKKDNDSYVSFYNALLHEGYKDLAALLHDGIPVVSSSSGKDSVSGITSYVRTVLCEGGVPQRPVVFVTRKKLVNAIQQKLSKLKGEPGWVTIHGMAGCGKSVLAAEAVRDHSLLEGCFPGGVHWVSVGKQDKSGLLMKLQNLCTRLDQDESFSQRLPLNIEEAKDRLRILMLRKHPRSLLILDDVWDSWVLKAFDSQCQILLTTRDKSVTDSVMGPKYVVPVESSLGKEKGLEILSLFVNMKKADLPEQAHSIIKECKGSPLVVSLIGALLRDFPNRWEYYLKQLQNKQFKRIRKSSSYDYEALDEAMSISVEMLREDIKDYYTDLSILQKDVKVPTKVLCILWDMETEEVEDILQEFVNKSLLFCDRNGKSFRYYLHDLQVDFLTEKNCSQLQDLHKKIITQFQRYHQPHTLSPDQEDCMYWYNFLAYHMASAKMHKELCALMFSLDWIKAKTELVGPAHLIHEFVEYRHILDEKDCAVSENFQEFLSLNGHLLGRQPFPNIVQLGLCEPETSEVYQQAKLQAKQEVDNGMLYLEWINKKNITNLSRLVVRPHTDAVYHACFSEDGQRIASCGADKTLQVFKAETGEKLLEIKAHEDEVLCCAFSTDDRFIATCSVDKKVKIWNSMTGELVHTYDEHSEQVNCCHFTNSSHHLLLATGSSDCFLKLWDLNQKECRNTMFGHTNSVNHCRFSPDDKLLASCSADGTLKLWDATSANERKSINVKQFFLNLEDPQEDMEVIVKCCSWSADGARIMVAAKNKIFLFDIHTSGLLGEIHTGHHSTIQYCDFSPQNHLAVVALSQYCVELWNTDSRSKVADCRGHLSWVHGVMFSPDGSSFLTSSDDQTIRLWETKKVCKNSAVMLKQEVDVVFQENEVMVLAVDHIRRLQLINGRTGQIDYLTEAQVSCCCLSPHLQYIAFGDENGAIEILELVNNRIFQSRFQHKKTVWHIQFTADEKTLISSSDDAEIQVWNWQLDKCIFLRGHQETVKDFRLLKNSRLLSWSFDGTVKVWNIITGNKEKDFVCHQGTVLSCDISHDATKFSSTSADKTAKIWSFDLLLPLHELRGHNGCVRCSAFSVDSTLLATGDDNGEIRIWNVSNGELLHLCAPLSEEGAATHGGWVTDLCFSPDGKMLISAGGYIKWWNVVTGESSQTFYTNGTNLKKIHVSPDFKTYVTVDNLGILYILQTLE

inhibition, inactive:
CC1CCC2(CC1)NC(=O)N(CC(=O)c1ccc3c(c1)OCO3)C2=O (centres undefined) -10.1%, O=C(O)c1ccc(NC(=O)c2ccc(COc3ccc(Cl)cc3)o2)cc1 3.81%, CN(C)/C(CN1CCCCC1)=C1\N=C(c2ccccc2)OC1=O -0.998%, C[C@@H](C(=O)N1CCNCC1)n1cc(CCC(=O)O)nn1 5.94%, CCOC(=O)c1cnc(SC)nc1Sc1ccc(Cl)cc1Cl 14%, COc1ccc(C2=NOC3(CC(=O)N(c4ccc(Cl)cc4)C3=O)C2)c(OC)c1 (centres undefined) 5.23%, O=C(c1cnccn1)N1CCN(S(=O)(=O)c2cccc(Cl)c2)CC1 -4.31%, CN(CCc1cn[nH]c1)C(=O)CC1C(=O)NCCN1Cc1cccc(Oc2ccccc2)c1 (centres undefined) 13%, NS(=O)(=O)c1ccc(N2C(=O)C3C4CC(C(Br)C4Br)C3C2=O)cc1 (centres undefined) 4.73%, C#CCOCCOCCOCCNc1nc(N2CCN(C(=O)[C@H](CCC(=O)O)n3cc(C(N)CO)nn3)CC2)nc(N2CCN(C(=O)[C@H](CCCCN)n3cc(C(N)CC(C)C)nn3)CC2)n1 (some centres undefined) 2.63%, COc1ccc(-c2nc3cnccn3c2NC2CCCCC2)cc1-c1cccc(Cl)c1 36.9%, CCSc1sc(CC)cc1C=O -7.54%, O=C(C1CCN(c2nnc(-n3cccc3)s2)CC1)N1CCc2ccccc2C1 6.9%, CC(C)(C)C(=O)N1CCC[C@@]1(CO)C(=O)O 6.37%, COC(=O)c1nn(-c2cccc(Cl)c2)ccc1=O -6.21%, CCCCn1c(N)c(N(CCOC)C(=O)c2cccc(OCc3ccccc3)c2)c(=O)[nH]c1=O 0.864%, O=c1ccc2cc(S(=O)(=O)NCCCc3ccccc3)ccc2[nH]1 0.38%, O=C(NC1CCCCC1)c1ccc(-c2ccc(Cl)cc2)o1 15%, CC1CC(C)(C)NC(=S)N1CCC(=O)N1CCN(Cc2ccccc2)CC1 (centres undefined) -1.32%, Cc1ccc(S(=O)(=O)N2CCN(c3ccccc3)CC2)cc1C 14.9%, CCCC(NS(=O)(=O)c1ccc(OC)cc1)C(=O)O (centres undefined) -6.54%, CC1CN(C(=S)Nc2cccc(F)c2)CC(C)O1 (centres undefined) -7.38%, COC(=O)c1ccc(N2CCOCC2)c(NC(=O)c2ccc(Br)o2)c1 -17.7%, CNC(=O)NC(=O)CSc1nnc(-c2ccc(F)cc2)n1CC1CCCO1 (centres undefined) -8.1%, Cc1nc(N)[nH]c(=O)c1Oc1cccc(C(F)(F)F)c1 -9.16%, Cc1cccc(C)c1Nc1nnc(SCC(=O)NCCCN2CCCC2=O)s1 -3.15%, COc1ccc(N2CCN(CCNC(=O)c3nnc(Cc4c(F)cccc4Cl)o3)CC2)cc1 -8.42%, CCOc1ccc(N2CC(C(=O)NCc3ccccn3)CC2=O)cc1 (centres undefined) 1.44%, Cn1cncc1C#Cc1c(-c2ccsc2)sc2ccccc12 33.5%, CN(C(=O)CCNC(=O)Cn1ccc2ccccc2c1=O)c1ccc(Br)cc1 3.8%, COCCNC(=O)c1snc2ccc(Cl)cc12 -26%, OCCNc1nc(Nc2ccc(Cl)c(Cl)c2)nc2ccccc12 24.2%, O=C(NN1C(=O)C2C3C=CC(C4CC34)C2C1=O)c1ccc(Cl)cc1 (centres undefined) 5.04%, COc1ccc(Cl)cc1N(CC(=O)N/N=C/c1ccc(OCC(N)=O)cc1)S(C)(=O)=O 9.06%, CCc1nc(C)ccc1OCC(=O)N(CC)CC -18.1%, CCOC(=O)c1sc(C)c2c1NC(C)(c1cccc3ccccc13)NC2=O (centres undefined) 28%, CN1CCC(CN)(N2CCN(c3ccccc3)CC2)CC1 6.96%, CC(=O)c1c(C)[nH]c(C(=O)COC(=O)CCOc2ccc(C)cc2)c1C 9.54%, O=C(NCc1cccs1)c1cc(-c2ccccn2)nc2ccc(Br)cc12 5.9%, COc1cc(C(=O)NC2CCN(Cc3ccccc3)CC2)cc(Cl)c1OC(C)C 4.18%, COC(=O)CN1C(C)=Nc2ccc(Br)cc2C1c1ccccc1 (centres undefined) 4.57%, CN1CCN(/N=C2/C(=O)Nc3ccc([N+](=O)[O-])cc32)CC1 -6.13%, Cc1nc2ccccc2nc(C)c1=NOCc1ccc(Cl)cc1Cl 8.52%, O=C(COc1ccc(S(=O)(=O)NCCc2ccccc2)cc1)N1CCCC1 -10.1%, O=c1c2ccccc2[nH]c(=S)n1CCN1CCC(=C(c2ccc(F)cc2)c2ccc(F)cc2)CC1 15.1%, CC(=O)Nc1ccc(OCCC[n+]2cccc(C(=O)[O-])c2)cc1 0.989%, COc1ccc(C2C(C#N)=C(N)Oc3cc(N)ccc32)cc1OC (centres undefined) -6.32%, COc1cnc(SCc2ccc(Cl)c(Cl)c2)nc1Cl 0.38%

inhibition, active:
Oc1c(C=Nc2cccc3nsnc23)ccc2ccccc12 95.8%, CCC(C)(C)c1ccc(OCC(=O)N(C)C)c(C(C)(C)CC)c1 56.5%, CC(=O)N(C1=C(Cl)C(=O)c2ccccc2C1=O)c1ccc(C(=O)O)cc1 89%, O=C(O)c1cc(Cl)c(Cl)cc1C(=O)Nc1cccc2ncccc12 80.4%, NC(N)=N/N=C/c1ccc(OCc2ccc(Cl)cc2Cl)cc1 65.5%, c1ccc2c(CCN3CCNC[C@H]3Cc3cccc4ccccc34)cccc2c1 67%, NC[C@H](Cc1ccccc1)NCCc1cc(C(F)(F)F)cc(C(F)(F)F)c1 60.8%, C=CCC[C@H](Cc1ccc(F)cc1)C(=O)OC[C@@H](NC(=O)[C@@H](CC=C)CC(=O)N[C@H](CO)Cc1ccccc1)C(C)(C)C 40.6%, COc1ccc(/C=C2/C(=O)N(c3ccccc3)N=C2C)c(OC)c1 80.1%, C#CCOCCOCCOCCNc1nc(N2CCN(C(=O)CCCCCCCCCCNC(=O)Cn3cc(CCCCCN)nn3)CC2)nc(N2CCN(C(=O)CCCCCCCCCCNC(=O)[C@H](CO)n3cc(CCCSC)nn3)CC2)n1 60.7%, O=[N+]([O-])c1c(NCCO)cc(Sc2nc3ccccc3s2)c2nonc12 90.7%
